Assay [1] has as its target T1, recombinant human Nln (Homo sapiens, UniProt Q9BYT8). Conditions: read-out: Ki (published value); inhibition of Nln; cited from earlier work.
The target of assay [2] is T1, recombinant human Nln. In words: Competition of Dyn A peptides with quenched fluorogenic Nln substrate. The assay is classed as biochemical. The essentials:
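N-terminally 6xHis-tagged human Nln (Ser38–Pro704) was incubated in aCSF at 37 °C with 15 µM quenched substrate Mca-Pro-Leu-Gly-Pro-D-Lys(DNP)-OH, ± Dyn A peptide at 0.1–100 µM. Fluorescence was recorded continuously for 20 min under initial-velocity conditions (<10% substrate consumed). V0 was expressed as % of the no-peptide control and fitted to three-parameter log(inhibitor)–response to give IC50. Ki was calculated by Cheng–Prusoff (Km 8 µM). n=4, duplicates.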

Another assay has as its target rNln E475A (Rattus norvegicus, UniProt P42676, E498A). The assay is classed as binding. In short, it runs like this: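 Rat Nln (Met37–Ser704, E475A) with a C-terminal 6xHis tag, expressed in E. coli BL21(DE3) and purified by Ni-affinity and SEC. FAM-labelled Dyn A peptides (FAM replacing Tyr1; 18 nM final) were mixed with 0–50 µM Nln in aCSF (0.2 µM ZnSO4, pH 7.2) plus 0.01% Triton X-100. Polarization was read at 25 °C (ex 485/em 535 nm). ΔmP versus no-Nln was fitted to one-site binding with ligand depletion for KD.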

The values that follow come from PMC11310207 (Scientific Reports, 2024).

Where two headings read alike, the source gives them in different places. Ends that are not written are not given here. Peptide text beside a SMILES is read from it. * marks the point of attachment. 5FAM = O=C1OC2(c3ccc(O)cc3Oc3cc(O)ccc32)c2ccc(C(=O)*)cc21

T1 sequence (Q9BYT8 38-704): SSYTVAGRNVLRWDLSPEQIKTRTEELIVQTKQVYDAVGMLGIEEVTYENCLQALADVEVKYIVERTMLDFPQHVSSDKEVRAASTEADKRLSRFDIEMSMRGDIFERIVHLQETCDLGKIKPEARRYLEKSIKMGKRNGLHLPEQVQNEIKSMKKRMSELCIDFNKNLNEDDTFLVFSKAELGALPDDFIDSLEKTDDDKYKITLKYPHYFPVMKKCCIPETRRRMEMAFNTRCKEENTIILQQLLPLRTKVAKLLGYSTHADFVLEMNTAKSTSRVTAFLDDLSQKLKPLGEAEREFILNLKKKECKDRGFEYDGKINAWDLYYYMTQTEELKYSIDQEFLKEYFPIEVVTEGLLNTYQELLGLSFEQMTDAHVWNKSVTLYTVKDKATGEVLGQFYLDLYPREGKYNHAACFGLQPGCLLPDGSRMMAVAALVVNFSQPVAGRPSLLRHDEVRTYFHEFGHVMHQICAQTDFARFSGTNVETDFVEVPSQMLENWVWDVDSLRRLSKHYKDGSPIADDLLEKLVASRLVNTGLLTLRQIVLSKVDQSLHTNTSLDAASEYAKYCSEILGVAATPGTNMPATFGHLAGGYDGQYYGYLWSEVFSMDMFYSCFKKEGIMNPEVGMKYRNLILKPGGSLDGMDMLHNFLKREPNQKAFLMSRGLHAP
Chain of rNln E475A (P42676 37-704 E498A): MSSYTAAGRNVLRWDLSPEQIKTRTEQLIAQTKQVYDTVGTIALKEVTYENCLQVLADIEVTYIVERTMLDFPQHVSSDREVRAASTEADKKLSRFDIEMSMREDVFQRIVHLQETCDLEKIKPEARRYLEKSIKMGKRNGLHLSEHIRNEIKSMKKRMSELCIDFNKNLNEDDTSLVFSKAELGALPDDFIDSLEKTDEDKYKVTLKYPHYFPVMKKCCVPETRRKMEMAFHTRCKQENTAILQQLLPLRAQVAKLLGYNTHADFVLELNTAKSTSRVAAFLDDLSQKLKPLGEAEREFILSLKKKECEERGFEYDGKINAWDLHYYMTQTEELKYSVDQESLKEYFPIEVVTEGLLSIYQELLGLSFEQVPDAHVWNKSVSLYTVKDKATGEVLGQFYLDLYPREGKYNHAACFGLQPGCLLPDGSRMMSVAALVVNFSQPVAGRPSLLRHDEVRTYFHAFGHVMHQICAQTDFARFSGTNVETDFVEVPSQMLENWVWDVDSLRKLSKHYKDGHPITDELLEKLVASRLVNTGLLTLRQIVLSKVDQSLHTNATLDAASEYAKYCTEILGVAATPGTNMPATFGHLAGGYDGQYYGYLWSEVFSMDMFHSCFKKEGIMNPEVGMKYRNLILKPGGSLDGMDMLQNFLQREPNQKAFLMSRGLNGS

As usually defined, the Ki is the equilibrium dissociation constant of an inhibitor or competing ligand from its target. Take `CC[C@H](C)[C@H](NC(=O)[C@H](CCCNC(=N)N)NC(=O)[C@H](CCCNC(=N)N)NC(=O)[C@H](CC(C)C)NC(=O)[C@H](Cc1ccccc1)NC(=O)CNC(=O)CNC(=O)[C@@H](N)Cc1ccc(O)cc1)C(=O)N[C@@H](CCCNC(=N)N)C(=O)N1CCC[C@H]1C(=O)N[C@@H](CCCCN)C(=O)N[C@@H](CC(C)C)C(=O)N[C@@H](CCCCN)C(=O)O` [Dyn A (1–13)]: at recombinant human Nln [1], the Ki is 1.19 µM.
Turning to `CC[C@H](C)[C@H](NC(=O)[C@H](CCCNC(=N)N)NC(=O)[C@H](CCCNC(=N)N)NC(=O)[C@H](CC(C)C)NC(=O)[C@H](Cc1ccccc1)NC(=O)CNC(=O)CNC(=O)[C@@H](N)Cc1ccc(O)cc1)C(=O)N[C@@H](CCCNC(=N)N)C(=O)N1CCC[C@H]1C(=O)N[C@@H](CCCCN)C(=O)N[C@@H](CC(C)C)C(=O)N[C@@H](CCCCN)C(=O)N[C@@H](Cc1c[nH]c2ccccc12)C(=O)N[C@@H](CC(=O)O)C(=O)N[C@@H](CC(N)=O)C(=O)N[C@@H](CCC(N)=O)C(=O)O` [Dyn A (1–17)], at recombinant human Nln [2], the Ki was ~6 µM.
For orientation: Kd means the free concentration of one partner at which half of the binding sites on the other are occupied at equilibrium, for simple one-to-one binding. Low values mean a tighter complex, high ones a looser complex. Compound `CC[C@H](C)[C@H](NC(=O)[C@H](CCCNC(=N)N)NC(=O)[C@H](CCCNC(=N)N)NC(=O)[C@H](CC(C)C)NC(=O)[C@H](Cc1ccccc1)NC(=O)CNC(=O)CNC(=O)c1ccc2c(c1)C(=O)OC21c2ccc(O)cc2Oc2cc(O)ccc21)C(=O)N[C@@H](CCCNC(=N)N)C(=O)N1CCC[C@H]1C(=O)N[C@@H](CCCCN)C(=O)N[C@@H](CC(C)C)C(=O)N[C@@H](CCCCN)C(=O)N[C@@H](Cc1c[nH]c2ccccc12)C(=O)N[C@@H](CC(=O)O)C(=O)N[C@@H](CC(N)=O)C(=O)N[C@@H](CCC(N)=O)C(=O)O` [FAM-^2GGFLRRIRPKLKWDNQ^17] had a Kd at rNln E475A of 3.26 µM. This lies in the single-digit micromolar range.
For the compound `CC[C@H](C)[C@H](NC(=O)[C@H](CCCNC(=N)N)NC(=O)[C@H](CCCNC(=N)N)NC(=O)[C@H](CC(C)C)NC(=O)[C@H](Cc1ccccc1)NC(=O)CNC(=O)CNC(=O)c1ccc2c(c1)C(=O)OC21c2ccc(O)cc2Oc2cc(O)ccc21)C(=O)N[C@@H](CCCNC(=N)N)C(=O)N1CCC[C@H]1C(=O)N[C@@H](CCCCN)C(=O)N[C@@H](CC(C)C)C(=O)N[C@@H](CCCCN)C(=O)O` [FAM-^2GGFLRRIRPKLK^13], the Kd on rNln E475A came out at 4.69 µM.
Consider `CC[C@H](C)[C@H](NC(=O)[C@H](CCCNC(=N)N)NC(=O)[C@H](CCCNC(=N)N)NC(=O)[C@H](CC(C)C)NC(=O)[C@H](Cc1ccccc1)NC(=O)CNC(=O)CNC(=O)c1ccc2c(c1)C(=O)OC21c2ccc(O)cc2Oc2cc(O)ccc21)C(=O)N[C@@H](CCCNC(=N)N)C(=O)N1CCC[C@H]1C(=O)O` [FAM-^2GGFLRRIRP^10] (5FAM-GGFLRRIRP-OH), for which the Kd on rNln E475A was found to be 8.46 µM.
Regarding YGGFLRRIR [Dyn A (1–9)], at recombinant human Nln [2], the Ki is ~6 µM.
